# Source: PubChem (several laboratories)
# An excerpt weighted towards active compounds, which were near 1.8% of everything screened.
# Cneo AK release: Cryptococcus neoformans cell lysis inducers, primary screen, AK release luminescence, single concentration | 360,000 compounds, 0.2% hits | lysis activity, % at 15 µM | C. neoformans lysis, adenylate kinase release luminescence, 4 h; normalised: neutral wells 0, clomiphene wells 100;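 active = mean lysis activity across replicates of at least 80%, whatever share of replicates individually reach that level; inactive = mean lysis activity below 80%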
#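 read-out = cell lysis signal | test system = log-phase Cryptococcus neoformans yeast cells | input = cells at 5 × 10^6 per mL | medium = fresh YPD growth medium | signal = luminescent adenylate kinase detection reagent | timing = 4 h at 37 °C static, read 1 h later | dosing = single dose | controls = Clomiphene as positive lysis control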
# iPSC survival up: enhancers of single-cell hiPSC survival, primary screen, ATPlite luminescence | 100% = ROCK inhibitor wells, 0% = DMSO | survival enhancement, % at 20 µM | 360,000 compounds, 0.044% hits | AID 602274, 2012; in the data active = survival enhancement above about 18%;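 also: cells exposed to compounds for 16 hours before the ATP read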
# DAGLB inhibitor: DAGLB lipase inhibitors, primary screen, biochemical, fluorescence, HTS. Diacylglycerol lipase-beta (Homo sapiens), Q8NCG7. HEK293T DAGLB membrane lysate, EnzChek fluorogenic substrate. inhibition, % at 5.17 µM. 340,000 compounds, 0.059% hits; in the data active = inhibition above about 34%
# Target sequence (Q8NCG7 whole entry, looked up): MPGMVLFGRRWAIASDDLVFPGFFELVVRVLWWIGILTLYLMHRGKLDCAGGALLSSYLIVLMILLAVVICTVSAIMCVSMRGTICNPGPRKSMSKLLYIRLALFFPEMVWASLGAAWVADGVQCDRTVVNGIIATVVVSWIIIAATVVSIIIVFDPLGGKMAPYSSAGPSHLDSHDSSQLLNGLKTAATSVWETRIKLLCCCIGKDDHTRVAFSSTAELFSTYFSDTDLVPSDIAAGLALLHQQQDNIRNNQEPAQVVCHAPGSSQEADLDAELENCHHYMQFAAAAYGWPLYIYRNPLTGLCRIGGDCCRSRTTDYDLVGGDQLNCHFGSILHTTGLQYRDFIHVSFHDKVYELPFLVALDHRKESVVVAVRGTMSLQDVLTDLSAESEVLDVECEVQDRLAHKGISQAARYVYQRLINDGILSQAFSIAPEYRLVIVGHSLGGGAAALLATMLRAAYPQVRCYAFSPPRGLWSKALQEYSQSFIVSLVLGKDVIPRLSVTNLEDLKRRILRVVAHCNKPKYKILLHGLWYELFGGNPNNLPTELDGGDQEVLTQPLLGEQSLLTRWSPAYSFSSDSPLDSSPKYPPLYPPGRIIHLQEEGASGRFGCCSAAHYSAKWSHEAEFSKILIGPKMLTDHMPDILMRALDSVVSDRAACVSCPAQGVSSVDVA
# Ecoli rRNA inh: reduced GFP signal of wild-type E. coli, primary screen, bacterial rRNA inhibitor project, GFP/RFP fluorescence, OD600, single point; E. coli WT GFP vs humanized-ribosome RFP mutants, 24 h; active compounds read low; DMSO median 0, no signal -100; GFP signal change (wild-type ribosome), % (test concentration not listed); 350,000 compounds, 1.6% hits; AID 720706, 2013;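 active = significant combined selectivity score with lowered wild-type GFP, culture density cut under 30%, mutant RFP and density less affected; inactive = any of these conditions unmet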
# MT1-MMP act inh: blockers of MT1-MMP proenzyme processing, primary screen, HT1080 RFP-PRO-GFP cells, GFP/RFP fluorescence. GFP/RFP ratio fluorescence, overnight; percent of plate control window, DMSO zero. AID 651647, 2012. GFP/RFP ratio change, % at 20 µM. Matrix metalloproteinase-14 (Homo sapiens), P50281. 360,000 compounds, 0.061% hits;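 active = GFP/RFP ratio change of at least 30% with cell ATP level not reduced by more than half and red fluorescence within 50% of control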
#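 Read-out: GFP/RFP fluorescence ratio; Test system: RFP-PRO-GFP reporter HT1080 cells; Compound dosing: single-point 20 µM compound, 1% DMSO; Times: overnight compound exposure at 37 °C.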
# SKN-1 block: suppressors of acrylamide-induced Pgst-4::GFP reporter in worms, primary screen, SKN-1 inhibitor project, whole organism, uHTS, GFP/RFP fluorescence ratio, strain VP596; C. elegans VP596 Pgst-4::GFP/RFP ratio, 24 h; inhibition, % at 21.8 µM; 360,000 compounds, 0.49% hits;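 active = interference check ratio from 0.5 to 1.5 plus GFP to RFP signal ratio inhibition reaching or exceeding a fixed threshold, cut at about 30% in these data, passing the limit was not always enough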
# Numbers stand for hits; n = inactive; x = not tested or not shown.
SMILES,Cneo AK release,iPSC survival up,DAGLB inhibitor,Ecoli rRNA inh,MT1-MMP act inh,SKN-1 block
O=C(N/N=C/c1ccccn1)c1ccncc1,n,n,n,n,n,n
O=C(/C(C=Nc1cccc(C(F)(F)F)c1)=C(/O)c1ccco1)C(F)(F)F,n,n,n,x,n,n
Cc1ccc(S(=O)(=O)N(C)C[C@@H]2Oc3ccc(NS(=O)(=O)c4ccc(Cl)cc4)cc3CC(=O)N([C@@H](C)CO)C[C@@H]2C)cc1,100,x,x,n,x,x
CC1CCN(S(=O)(=O)c2ccc(C(=O)N3CCOCC3)cc2)CC1,n,n,n,n,n,38.7
Fc1ccccc1-c1nc(-c2ccc(Cl)cc2)no1,n,n,n,x,n,36
CO[C@H]1CN(C)C(=O)c2ccc(NS(=O)(=O)c3ccccc3)cc2OC[C@@H](C)N(Cc2ccccn2)C[C@@H]1C,n,x,x,n,x,x
CC(=O)Nc1cccc(OCC(=O)NS(=O)(=O)c2ccc(Cl)cc2)c1,n,n,n,x,n,35
C[C@H](CO)N1C[C@H](C)[C@H](CN(C)C(=O)Nc2ccccc2)Oc2ccc(NC(=O)Nc3cccc4ccccc34)cc2CC1=O,n,x,x,n,x,x
S=C(NCCc1cccc(Cl)c1)NCc1ccccc1,n,n,n,x,n,n
O=C1C(Cc2ccccc2)Nc2ncnc(N3CCN(c4ccccc4)CC3)c2N1Cc1ccccc1 (stereo not drawn),n,n,n,n,n,n
Cc1ccc(NC(=O)CN(C)C(=O)Cc2coc3cc(C)c(C)cc23)cc1,n,n,n,-23,n,n
CCOc1ccc2nc(NC(=O)C3(C)CC3(Br)Br)sc2c1 (stereo not drawn),n,n,n,-42,n,n
O=C(NCCc1ccc(F)cc1)c1cccc(NC(=O)c2ccccc2)c1,n,n,n,-22,n,n
Cn1nc(C(F)(F)F)c2cc(C(=O)O)sc21,x,n,n,n,n,n
O=C(NCc1ccccc1)c1ccc(Br)o1,n,n,n,n,n,n
COC(=O)CSc1nc2cc(C)cc(C)c2cc1C#N,n,n,n,x,n,37
O=[N+]([O-])c1cccc(-c2nc3ccc([N+](=O)[O-])cc3[nH]2)c1,x,n,n,n,n,n
C[C@H]1CN([C@@H](C)CO)C(=O)Cc2cc(NC(=O)Nc3ccc(C(F)(F)F)cc3)ccc2O[C@@H]1CN(C)C(=O)Nc1ccc2c(c1)OCO2,x,x,x,n,x,x
Cc1noc(C)c1NC(=O)N[C@H]1CC[C@@H](CC(=O)NCCCN(C)C)O[C@@H]1CO,n,x,x,n,x,x
O=C(Nc1ccc(Cl)cc1)N[C@@H]1CC[C@H](CCn2cc(C3(O)CCCC3)nn2)O[C@@H]1CO,n,x,x,n,x,x
COc1ccc(NC(=O)CN(C)S(=O)(=O)c2cccs2)cc1,n,n,n,x,n,n
COc1ccc2c(c1)c(C(O)CN1CCN(Cc3ccc4c(c3)OCO4)CC1)c(C)n2C (stereo not drawn),n,n,n,n,n,44.1
CCNC(=O)C[C@@H]1CC[C@@H]2[C@@H](COc3ccc(NC(=O)NC(C)C)cc3C(=O)N2C)O1,x,x,x,n,x,x
c1ccc(CNc2ncnc3scc(-c4cccs4)c23)nc1,n,n,n,-27,n,n
COc1ccc(C(CCNCc2ccc(OC(C)C)cc2)C(C)C)cc1 (stereo not drawn),n,n,x,-48,n,n
O=C(C[C@@H]1CC[C@@H]2[C@H](COC[C@@H](O)CN2Cc2cccc(C(F)(F)F)c2)O1)NCc1ccccc1,n,x,x,n,x,x
COc1ccc2c3c([nH]c2c1)[C@@H](CO)N(C(=O)CN1CCOCC1)CC31CN(C)C1,x,x,x,n,x,x
COc1ccccc1NS(=O)(=O)c1cccc(C(=O)NN)c1,n,n,n,x,n,n
